Activity calls are given as the source filed them. The calls are words filed in the database; no cut-off is given here.

The test system of series [1] is QBI293. Nature of the series: Cytotoxic activity against human QBI293 cells assessed as reduction in cel viability incubated for 24 hrs by alamar blue assay. It is filed as functional, cell-based. An outline of the steps: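 QBI293 cells seeded 10,000/well, grown overnight at 37°C, 5% CO2, then exposed in triplicate to a nM–µM range (diluted from 20 mM DMSO stocks; 0.25% DMSO vehicle as 0% toxicity, 100 µM tubercidin as 100%) for 18 h. Alamar Blue was then added at 10% of well volume for another 6 h. Fluorescence read at ex 550/em 590 nm. Percent cytotoxicity was derived from RFUs.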

Series [2] concerns QBI293. Nature of the series: Stabilization of microtubule in human QBI293 cells assessed as increase in acetylated alpha-tubulin up to 1 uM incubated for 4 hrs. It is filed as cell-based.
Series [3] has as its system Plasma. The experiment in a line: Drug level in mouse plasma treated with at 5 mg/kg, ip cmpound-4 assessed as compound formation. The conditions noted are these: in vivo.
Series [4] in a line: Retention time of the compound in mouse liver microsomes by LC-MS/MS method. It is filed as ADME.
Series [5] concerns Plasma. The experiment in a line: Drug metabolism in mouse plasma assessed as formation of (S)-4-(5-chloro-7-((1,1,1-trifluoropropan-2-yl)amino)-[1,2,4]triazolo[1,5-a]pyrimidin-6-yl)-3,5-difluorophenol at 5 mg/kg, ip. The following applies: in vivo.
Series [6] deals with Plasma. Nature of the series: Drug metabolism in mouse plasma assessed as formation of (S)-3-(4-(5-chloro-7-((1,1,1-trifluoropropan-2-yl)amino)-[1,2,4]triazolo[1,5-a]pyrimidin-6-yl)-3,5-difluorophenoxy)propanoic acid at 5 mg/kg, ip. The conditions noted are these: in vivo.
The nature of series [7]: Half life in rat brain at 5 mg/kg, ip. It is filed as ADME, organism-based.
Series [8] in a line: Half life in rat plasma at 5 mg/kg, ip. It is filed as ADME, organism-based.
In series [9] the test system is Mus musculus. The experiment in a line: In-vivo stabilization of microtubule in normal mouse assessed as increase in acetylated alpha-tubulin at 5 mg/kg, ip administered as two doses after 1 day. It is filed as functional, organism-based.
The test system of series [10] is Brain. The experiment in a line: Drug level in rat brain at 5 mg/kg, ip administered as single dose after 4 hrs. The conditions noted are these: in vivo. It is filed as ADME, organism-based.
The test system of series [11] is Brain. Nature of the series: Drug level in rat brain at 5 mg/kg, ip administered as two repeated doses separated by 4 hrs interval. The following applies: in vivo. It is filed as ADME, organism-based.

Turning to `C[C@H](Nc1c(-c2c(F)cc(O)cc2F)c(Cl)nc2ncnn12)C(F)(F)F`, in series [1], the outcome was inactive. Also, the inhibition entry in series [2] is “inactive”. In addition, in [3], the Drug metabolism result is recorded as “metabolite_detected”. Also, the Retention_time in series [4] was determined as 6.73 min.

Turning to `C[C@H](Nc1c(-c2c(F)cc(OCCC(=O)O)cc2F)c(Cl)nc2ncnn12)C(F)(F)F`, the outcome in [1] was inactive. Besides, in series [2], the inhibition result was “inactive”. Also, the Drug metabolism result in [3] is recorded as “metabolite_detected”. The compound further registered a Retention_time in [4] of 6.9 min.

`C[C@H](Nc1c(-c2c(F)cc(OCCCO)cc2F)c(Cl)nc2ncnn12)C(F)(F)F`: the Drug metabolism result in series [5] and in series [6] was “metabolite_detected” in each case. The outcome in series [1] and in [9] was Active. For the same compound, the inhibition result in series [2] is “Active”. For the same compound, the half-life in [7] is 420 min; in [8], 150 min. Besides, the Drug uptake result in series [10] and in series [11] was “Active” in each case. Moreover, in [4], the Retention_time was 6.91 min.

The record behind these values is ChEMBL document CHEMBL3632613, “Pharmacokinetic, pharmacodynamic and metabolic characterization of a brain retentive microtubule (MT)-stabilizing triazolopyrimidine” (Bioorg Med Chem Lett, 2015).
